The record followed here is ChEMBL document CHEMBL1121691, “Inhibition of cholesterol side-chain cleavage. 4. Synthesis of A or B ring modified azacholesterols” (J Med Chem, 1981).

What all share (details): cattle
The target of data set [1] is T1, cholesterol side-chain cleavage cytochrome P450 (mitochondrial) (Bos taurus, UniProt P00189).
T1 sequence (P00189 whole entry): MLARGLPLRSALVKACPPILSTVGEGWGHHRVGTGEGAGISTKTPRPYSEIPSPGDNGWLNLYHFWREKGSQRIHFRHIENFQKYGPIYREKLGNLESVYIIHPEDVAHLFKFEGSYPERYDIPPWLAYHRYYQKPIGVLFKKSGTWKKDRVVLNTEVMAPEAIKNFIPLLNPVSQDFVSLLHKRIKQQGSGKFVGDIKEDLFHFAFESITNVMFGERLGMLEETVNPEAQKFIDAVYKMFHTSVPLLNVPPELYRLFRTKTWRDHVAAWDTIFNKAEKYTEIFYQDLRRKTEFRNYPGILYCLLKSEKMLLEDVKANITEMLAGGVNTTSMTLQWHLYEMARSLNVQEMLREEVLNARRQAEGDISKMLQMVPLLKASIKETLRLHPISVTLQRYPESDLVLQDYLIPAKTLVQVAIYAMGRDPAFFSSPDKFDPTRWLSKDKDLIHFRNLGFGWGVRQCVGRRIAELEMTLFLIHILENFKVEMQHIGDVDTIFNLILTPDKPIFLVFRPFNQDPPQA
The data set is described as follows: Percent inhibition of cholesterol side-chain cleavage cytochrome P450 at 100 uM in bovine adrenocortical mitochondrial acetone powder preparations. An outline of the steps:
(§1)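 CSCC activity in adrenal preparations assayed by the previously reported method. Inhibitor tested at a final concentration of 100 μM or below. Isocaproic acid product volatilized in a heated vacuum desiccator and measured by liquid scintillation counting. Percent inhibition is taken from at least six data points across two separate experiments, with standard deviation from the mean.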

Data set [2] concerns the target T1, cholesterol side-chain cleavage cytochrome P450 (mitochondrial). The data set is described as follows: Percent inhibition of cholesterol side-chain cleavage cytochrome P450 at 10 uM in bovine adrenocortical mitochondrial acetone powder preparations. The method in brief:
as §1

The target is the same in data set [3]. The data set is described as follows: Percent inhibition of cholesterol side-chain cleavage cytochrome P450 at 1 uM in bovine adrenocortical mitochondrial acetone powder preparations. The method in brief:
as §1

Structures are written as SMILES.

Consider `CO[C@H]1CC[C@@]2(C)C(CC[C@H]3[C@@H]4CC[C@H](C(C)NCCC(C)C)[C@@]4(C)CC[C@@H]32)C1` (some centres undefined), for which, in data set [1], the inhibition – broadly, how much of the control response was suppressed – at 100 µM stood at 21%.

Compound `CCC(C)CNC(C)[C@H]1CC[C@H]2[C@@H]3CC=C4C[C@@H](OC)CC[C@]4(C)[C@H]3CC[C@]12C` (some centres undefined) displayed an inhibition at 10 µM in data set [2] of 89%. The compound also came in with an inhibition at 100 µM in data set [1] of 100%. In addition, 1 µM produced 12% inhibition in data set [3].

As to `CC(C)CCNC(C)[C@H]1CC[C@H]2[C@@H]3CCC4C[C@@H](O)CC[C@]4(C)[C@H]3CC[C@]12C` (some centres undefined), in data set [1], the inhibition at 100 µM was found to be 28%.

In data set [2], `CC(C)CCNC(C)[C@H]1CC[C@H]2[C@@H]3CC=C4C[C@@H](O)CC[C@]4(C)[C@H]3CC[C@]12C` (some centres undefined) gave an inhibition at 10 µM of 75%. The compound also showed an inhibition at 100 µM in data set [1] of 93%. This compound showed an inhibition at 1 µM in data set [3] of 10%.

In turn, `CO[C@H]1CC[C@@]2(C)C(=CC[C@H]3[C@@H]4CC[C@H](C(C)NCCC(C)C)[C@@]4(C)CC[C@@H]32)C1` (some centres undefined) came in with an inhibition at 10 µM in data set [2] of 86%. Besides, in data set [1], the inhibition at 100 µM turned out to be 99%. This compound also displayed an inhibition at 1 µM in data set [3] of 14%.

With `CC(C)CCNC(C)[C@H]1CC[C@H]2[C@@H]3CCC4CC(=O)CC[C@]4(C)[C@H]3CC[C@]12C` (some centres undefined), the inhibition at 100 µM in data set [1] was found to be 3%.

As to `CO[C@@H]1CC[C@@]2(C)C(CC[C@H]3[C@@H]4CC[C@H](N(C)CCCC(C)C)[C@@]4(C)CC[C@@H]32)C1` (some centres undefined), the inhibition at 100 µM in data set [1] was determined as 3%.

`CC(C)CCCN(C)[C@H]1CC[C@H]2[C@@H]3CCC4C[C@@H](O)CC[C@]4(C)[C@H]3CC[C@]12C` (some centres undefined) gave an inhibition at 100 µM in data set [1] of 26%.

The compound `CO[C@H]1CCC2(C)C(CC[C@@H]3[C@@H]2CCC2(C)[C@@H](N(C)CCCC(C)C)CC[C@@H]32)C1` (some centres undefined) gave an inhibition at 100 µM in data set [1] of 5%.

Take `CC(C)CCCN(C)[C@H]1CCC2C3CC=C4C[C@@H](O)CCC4(C)C3CCC21C` (some centres undefined): 10 µM produced 29% inhibition in data set [2]. The same compound returned an inhibition at 100 µM in data set [1] of 78%.

In data set [2], `CO[C@H]1CCC2(C)C(=CCC3C2CCC2(C)C3CC[C@@H]2N(C)CCCC(C)C)C1` (some centres undefined) yielded an inhibition at 10 µM of 30%. In addition, the inhibition at 100 µM in data set [1] stood at 86%.
